Test: Toxicity liver stage against HepG2, at 10uM
Assay type: cell-based
Design: test concentration 10 uM, cell line HepG2-A16-CD81EGFP
Conditions: human, HepG2-A16-CD81EGFP cells; read-out: INHIBITION
Method in brief: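 Uninfected HepG2-A16-CD81EGFP cells, 3 × 10^3 per well, 1536-well, plated on prespotted compound at 10 μM final, parasite-free screening media added to match infected plates; puromycin 10 μM positive, DMSO 0.5% negative; run in parallel with 48 h PbLuc assay at 37 °C, 5% CO2; viability by CellTiter-Glo luminescence, normalized to controls.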

Structure (SMILES)	cytotoxicity at 10 µM
FC(F)(F)c1ccccc1CN1CCOC[C@H](Oc2cccnc2)C1	4.3%
CCCNC(=O)CCC(=O)n1nc(C)c2ccccc21	1.23%
O=c1[nH]c2c(-c3ccccn3)nsc2c(=O)n1CC1CCCO1 (configuration not stated)	9.26%
O=C(CC1CCCC1)NCCS(=O)(=O)N1CCN(c2ccccn2)CC1	0.766%
Cc1ccc(S(=O)(=O)N2CCC(S(=O)(=O)c3nncn3C)CC2)cc1C	-6.9%
CN(C)c1ccc2c(c1)CN(C(=O)c1ccnnc1)C2c1cnco1 (configuration not stated)	0.841%
COC[C@H]1CCC[C@]12CN(S(=O)(=O)c1cccs1)CCO2	-1.34%
CNC(=O)[C@H]1C[C@@H]2CN(C(=O)c3occc3C)C[C@@H]2N1S(C)(=O)=O	-2.95%
O=C(c1ccoc1)N1CCC2(C1)CN(c1ncc(F)cn1)C2	-0.472%
Cc1ccc(CN2CC[C@H]3OCC[C@@H](C(=O)NCC4CC4)[C@@H]3C2)o1	0.951%
CCN1C[C@H]2CCN(C(=O)NC)CC[C@H]2S1(=O)=O	4%
CC(C)n1[nH]c(=O)c2c1NC(=O)CC2c1ccc(C#N)cc1 (configuration not stated)	3.92%
CC(C)(C)n1ncc2c1NC(=O)CC2c1ccc(C#N)cc1 (configuration not stated)	-1.26%
Clc1ccc2nncc(N3CCCCC3)c2c1	-4.34%
Cc1nn(C)c2c(N3CCC(C)CC3)nc(C3CC3)nc12	7.59%
Cn1nc(C(=O)N2CCOCC2)cc1C(=O)Nc1ncc(Cl)cc1Cl	12.5%
CS(=O)(=O)N1CCN(C(=O)c2cncs2)CC(C(N)=O)C1 (configuration not stated)	2.9%
CN(C(=O)c1ccc(C#N)cc1)c1nnc(C2CCOC2)s1 (configuration not stated)	0.36%
CCN(CC)C(=O)CN1CCCC1c1nc(C)c2c(n1)N(C)C(=O)CC2 (configuration not stated)	3.1%
O=C(NCCNC1CCCC1)c1cccs1	-0.579%
Fc1ccccc1-c1nccnc1C1CCCNC1 (configuration not stated)	-25.7%
COCCN1CCCC(Cc2ccc(N3CCOCC3)nn2)C1 (configuration not stated)	-17.9%
Cc1ccc(-c2cc(N)c(=O)n(C(C)C(=O)NCC3CCCCC3)n2)s1 (configuration not stated)	-13.9%

Structure (SMILES)	cytotoxicity at 10 µM
Cc1noc(C)c1-c1cncc(C2CCCN2Cc2cc[nH]n2)n1 (configuration not stated)	13%
Cc1ccccc1-c1cncc(C2CCN(CC(=O)N(C)C)CC2)n1	-12.5%
Cn1ccc(C(=O)N2CCCC(Cc3cccc4cccnc34)C2)n1 (configuration not stated)	-8.44%
CS(=O)(=O)c1ccc(NC(=O)NCc2ccc(F)cc2)cn1	15.4%
Cc1ccc2oc(N3CCN(CC(=O)NC(C)C)CC3)nc2c1	-10.9%
CCOc1ccc(NC(=O)c2oc(CC)cc2C)cc1CO	2.05%
Cc1cccc(-c2ccc(C(=O)N3CCN(C(C)C)CC3)c(=O)[nH]2)c1	-3.27%
CN1CCC(Nc2ccc(F)cc2OCC(F)(F)F)C1=O (configuration not stated)	-0.898%
COCCS(=O)(=O)N(Cc1ccsc1)c1ccccc1	-4.76%
Cn1cnc(S(=O)(=O)N2CCCCc3ccccc32)c1	-4.62%
CCCS(=O)(=O)NCc1ncc(C)c(OC)c1C	-12.9%
CN(C)c1ncccc1N(C)C(=O)Cn1cc(-c2ccccc2)nn1	-2.2%
O=C(Cc1cccs1)NCC(=O)Nc1cn[nH]c1	5.68%
NC(=O)CC1CCN(C(=O)NCc2cccc(-n3cccn3)c2)CC1	-2.45%
CC(C)COc1cncc(N2CCCN(CC(F)(F)F)CC2)n1	4.29%
CC(c1ncc(C(C)(C)C)o1)N1CCN(Cc2ccc(Cl)s2)CC1 (configuration not stated)	-1.21%
Cn1cc(C(=O)N2CCCN(c3cccnn3)CC2)c2ccccc21	4%
CNC(=O)Cn1cc(Nc2cccc(F)c2C#N)cn1	6.64%
O=C(c1ccoc1)N(Cc1ccccn1)C1CC1	-15%
O=C(NCCNC(=O)C1Cc2cc(F)ccc2O1)C1CCCCC1 (configuration not stated)	4.07%
CC(C)N(C)CCNC(=O)N1CCN(Cc2ccon2)CC1	-1.58%
CCc1cnc(CN(C)C2CCN(CC3CCC3)C2)o1 (configuration not stated)	-5.99%
OCC1CCCN1c1cc(NCCc2nccs2)ncn1 (configuration not stated)	4.58%

Structure (SMILES)	cytotoxicity at 10 µM
Cc1cc(NC(=O)CN2CCCC2c2noc(C3CC3)n2)on1 (configuration not stated)	3.46%
CSCC(C)N(C)C(=O)c1nn(-c2ccc(F)cc2C)cc1O (configuration not stated)	0.618%
CN1CCC(N(C)C(=O)CSc2ccc(F)c(F)c2)C1=O (configuration not stated)	-5.89%
Cc1cnn(C2CCCN(C(=O)c3c(C)oc(C)c3C)C2)c1 (configuration not stated)	2.56%
Cc1n[nH]c(C(=O)N2CCCC(C)CC2)c1Br (configuration not stated)	-1.74%
Cn1ccc(CNC(=O)N2CCC(C3(C)OCCO3)CC2)c1	3.15%
Cc1cc(NCc2cccc(C#N)c2)ccc1C(N)=O	10.1%
COCCc1noc(CNC(C)(CO)C2CCCCC2)n1 (configuration not stated)	7.88%
CCCn1cc(NC(=O)c2cccc3cccnc23)ccc1=O	-4.73%
COc1ccc(C)cc1NS(=O)(=O)c1ccc(CCNC(C)=O)s1	0.549%
NC(=O)C1CCCN1Cc1ccccc1NC(=O)Cc1cccc(F)c1 (configuration not stated)	7.31%
CCOCc1nnc(NCc2cccnc2)o1	10.9%
CN(CC(F)(F)F)C(=O)Cn1cc(NC(=O)C(C)(C)C)cn1	3.04%
CC(O)CN1CCN(C(=O)c2cnn(-c3ccccc3F)c2)CC1 (configuration not stated)	-6.81%
CC(C)(C)C(=O)NCCC(=O)NC(C)(C)c1ccc2c(c1)OCCO2	-1.22%
CC(=O)N(C)Cc1ncn2c1CN(C(=O)C1CCCO1)CCC2 (configuration not stated)	-101%
Cn1cccc1C(=O)NCc1cn2c(n1)CN(c1ncccn1)CC2	-109%
COCCN1CC(=O)c2sc(NCc3ccccc3)nc2C1	-6.77%
O=C(c1onc2ccccc12)N1CCC2(CCCNC2)C1 (configuration not stated)	-1.05%
Cc1nc(N2CCCC2C(=O)NCc2ccsc2)nc2ccccc12 (configuration not stated)	6.03%
CC(C)Oc1ccc(CN2CCC(Cc3nnc(CO)n3C)CC2)cc1	1.24%
COc1ccccc1CN1C(=O)O[C@@H]2CN(CC3CC3)C[C@@H]21	1.35%
CNc1ncc(CN(C)C(=O)CCc2[nH]nc3c2CCCC3)cn1	3.8%

Structure (SMILES)	cytotoxicity at 10 µM
O=C(NCCSc1ccccc1)[C@H]1CNC[C@@H](C(=O)N2CCOCC2)C1	-3.03%
CCOc1ccccc1C(C(=O)O)N(C)Cc1nnc(C)o1 (configuration not stated)	-9.77%
Cc1ccc2nc(CN3CCN(C4CCCC4)C(=O)C3)cc(O)c2c1	-0.803%
CC1(C)CNC(=O)c2nc(C3CCCN(S(C)(=O)=O)C3)[nH]c2C1 (configuration not stated)	0.611%
CCN1CCC(NN2CCN(C)CC2)CC1	0.935%
O=C1CCC2(CCOC2)CN1CCCOc1cccnc1 (configuration not stated)	-16.1%
O=C(c1ccc2ncsc2c1)N1CCC(C(=O)O)(n2cccn2)CC1	6.01%
O=c1cc(N2CCOCC2)cnn1CCc1ccc(F)cc1	8.01%
CCCc1ccc(CN2CCC3(CCC(=O)N(CCO)C3)CC2)o1	-6.29%
N#Cc1cccc(NC2CC(=O)N(Cc3cccc(F)c3)C2)n1 (configuration not stated)	-94.2%
Cc1ccc(Cl)c(C(C(=O)O)N(C)Cc2cnn(C)c2)c1 (configuration not stated)	-11%
O=C(c1cnc2ccccn12)N1CCCC(c2ccn[nH]2)C1 (configuration not stated)	-5.28%
COCCN1CCC(CN(C)c2ncnc3c2c(C)nn3C)C1 (configuration not stated)	-5.16%
CN(Cc1ccccc1Cl)C(=O)c1cc(CN2CCC(O)CC2)on1	0.0227%
Cc1nc2c(c(NCCNC(=O)C(C)C)n1)Cc1ccccc1OC2	4.74%
Cc1cnn(C2(C(=O)O)CCN(Cc3oc4ccccc4c3C)CC2)c1	-5.87%
Cc1oc(C(=O)O)cc1S(=O)(=O)Nc1cc(Br)ccc1F	-3.46%
Cc1noc(NC(=O)c2ccc(C#N)cc2)n1	-5.32%
CNc1nc(CNC(=O)Nc2cccc(CN(C)C)c2)cs1	-8.04%
CCOc1ccc(Cl)c(C(=O)NCCC(=O)Nc2ccncc2)n1	-13.9%
COCc1ccccc1CNC(=O)CN1CCCC1c1noc(C)n1 (configuration not stated)	1.13%
Cc1nc(CCNCc2c(C)nn(C)c2N2CCOCC2)cs1	-11.5%
Cc1cnn(C2CN(Cc3nc(-c4ccco4)no3)C2)c1	-14.6%

Structure (SMILES)	cytotoxicity at 10 µM
Cc1n[nH]c(C)c1C1COCCN1C(=O)c1ccccc1 (configuration not stated)	-3.94%
O=C(COc1ccc(C(F)(F)F)cc1)NS(=O)(=O)c1cccnc1	-7.44%
Cn1cc(-c2nc(CN3CCN(CCO)CC3)cs2)cn1	-2.66%
Cc1cnn(CC2CCCCN2CCn2cncn2)c1 (configuration not stated)	6.26%
Cn1ccc(C(=O)NCc2ccc(N3CCCC3)nc2)cc1=O	0.12%
Fc1cccc(-c2nc(CN3CCOC(Cn4cccn4)C3)co2)c1 (configuration not stated)	-5.6%
c1ccc(-n2ncc(CN3CCCC3Cn3cccn3)n2)cc1 (configuration not stated)	-2.73%
COc1ccc(C(=O)N(C)Cc2nnc3ccccn23)c(OC)c1	-3.03%
CNC(=O)c1ccc(CN2CCC(N(C)Cc3noc(C)n3)C2)cc1 (configuration not stated)	5.56%
CNCc1ccc(OCc2ccc3c(c2)OCCO3)cc1	1.61%
Cn1nc(C2CCCN(Cc3cccs3)C2)c2nccnc21 (configuration not stated)	4.2%
COc1ncnc2c1CCN(Cc1cccs1)CC2	8.55%
Cc1csc(CN2CC[C@H]3C[C@H](c4nc(C)no4)O[C@@H]3C2)n1	-3.35%
O=C([C@H]1COC[C@H]2CN(c3ncc(F)cn3)C[C@H]21)N1CCOCC1	-5.58%
CCc1ncnc2c1CCN(C(=O)c1ccccn1)CC2	2.43%
Cc1ccc(NC(=O)c2nc3c(s2)CCCN3C(=O)C2CC2)cn1	10.5%
O=C(NC1CC1)N1CCOCC2(CCN(Cc3cccs3)C2)C1 (configuration not stated)	-2.6%
CS(=O)(=O)N1CCC2(CC1)NCCn1c(-c3ccccc3)cnc12	3.61%
CN(C)C(=O)[C@H]1C[C@@H]2CCN(C3CCOCC3)C[C@@H]2O1	-3.01%
CC(=O)N1CC(=O)N(c2ccccc2)CC12CCN(Cc1nccs1)C2 (configuration not stated)	-2.23%
